Experimental data as given in ChEMBL document CHEMBL4028867, “Design, Synthesis, and Characterization of N-Oxide-Containing Heterocycles with in Vivo Sterilizing Antitubercular Activity” (J Med Chem, 2017).
In brackets after ≈: the same amount, converted by molar mass. Activity calls are given as the source filed them. The calls are words filed in the database; no cut-off is given here.

What was measured:
[1] = system: Mycobacterium tuberculosis; assay: Downregulation of htrA gene in Mycobacterium tuberculosis H37Rv at 2 times MIC90 after 4 hrs by microarray analysis; type: functional
[2] = system: Mycobacterium tuberculosis; assay: Antitubercular activity against Mycobacterium tuberculosis H37Rv ATCC 27294 in presence of 10% fetal bovine serum; type: functional
[3] = Fraction unbound in human plasma at 5 uM by LC-MS/MS analysis; type: ADME, cell-free
[4] = Apparent permeability from basolateral to apical side in human Caco2 cells by LC-MS/MS analysis; type: ADME, cell-based; conditions: caco-2
How it was run: (§1)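 Caco-2 monolayer permeability measured in both directions (apical-to-basolateral and basolateral-to-apical); result given as apparent permeability coefficient Papp in cm/s.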

[5] = system: Mycobacterium tuberculosis; assay: Antitubercular activity against dormant stage Mycobacterium tuberculosis H37Rv ATCC 27294 incubated for 10 days in anaerobic condition followed by incubation for 28 hrs in ambient gaseous condition measured after day 11 by two fold serial dilution assay; type: functional
[6] = system: Mycobacterium tuberculosis; assay: Antitubercular activity against Mycobacterium tuberculosis Erdman infected in BALB/c mouse at 200 mg/kg, po qd dosed via gavage starting at 10 days post-infection and terminated at 29 day post-infection for 5 consecutive days each week and measured 3 day wash-out period at 31 day-postinfection; type: functional, organism-based
How it was run: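 Drug in cholesterol/phospholipid microemulsion was given by oral gavage (200 μL) once daily, 5 days/week, from day 10 to day 29 post-infection; n = 7/group. After a 3-day washout, lungs were homogenized in HBSS-Tween at day 31 and plated on Middlebrook 7H11 for CFU.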

Mus musculus [7] = assay: Nephrotoxicity in BALB/c mouse assessed as change in kidney morphology at 200 mg/kg, po qd administered via gavage after 10 days by hematoxylin and eosin staining based analysis; type: toxicity, organism-based; conditions: in vivo, 240 h
How it was run: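 BALB/c mice dosed orally by gavage once daily at 200 mg/kg; liver and kidney sections stained with H&E and examined for tissue morphology.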

Mus musculus [8] = assay: Toxicity in BALB/c mouse assessed as change in lung weight at 200 mg/kg, po qd administered via gavage after 10 days; type: organism-based; conditions: in vivo, 240 h
How it was run: (§2)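 Mice given one daily oral gavage dose of 200 mg/kg body weight for 10 days with daily behavioural monitoring (hippocratic screening); heart, lung, spleen, kidney and liver weights compared with controls by ANOVA and Dunnett's test, p < 0.05.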

[9] = Apparent permeability from apical to basolateral side in human Caco2 cells by LC-MS/MS analysis; type: ADME, cell-based; conditions: caco-2; how it was run: as §1
Mus musculus [10] = assay: Toxicity in BALB/c mouse assessed as change in kidney weight at 200 mg/kg, po qd administered via gavage after 10 days; type: organism-based; conditions: in vivo, 240 h; how it was run: as §2
[11] = system: Mycobacterium tuberculosis; assay: Upregulation of ribosomal protein gene in Mycobacterium tuberculosis H37Rv at 2 times MIC90 after 4 hrs by microarray analysis; type: functional
[12] = n-Octanol/water partition coefficient, log P of the compound by HPLC analysis; type: physicochemical
How it was run: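 Log P from n-octanol/water partition coefficient determined by HPLC method.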

Mus musculus [13] = assay: Toxicity in BALB/c mouse assessed as behavioral parameter changes (hippocratic screening) at 200 mg/kg, po qd administered via gavage after 10 days; type: organism-based; conditions: in vivo, 240 h; how it was run: as §2
Candida albicans = assay: Antimicrobial activity against Candida albicans ATCC 10231 at 200 uM incubated for 48 hrs; type: functional
[14] = Induction of nitric oxide release by Griess assay
How it was run: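 Griess assay: chemical detection of nitrite ions in solution as indicator of nitric oxide release.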

[15] = system: Mycobacterium tuberculosis; assay: Up-regulation of heat shock protein genes in Mycobacterium tuberculosis H37Rv at 2 times MIC after 4 hrs by microarray analysis; type: functional
Mus musculus [16] = assay: Nephrotoxicity in BALB/c mouse assessed as change in urea level in blood at 200 mg/kg, po qd administered via gavage after 10 days; type: toxicity, organism-based; conditions: in vivo, 240 h
Mus musculus [17] = assay: Toxicity in BALB/c mouse assessed as change in spleen weight at 200 mg/kg, po qd administered via gavage after 10 days; type: organism-based; conditions: in vivo, 240 h; how it was run: as §2
[18] = system: Mycobacterium tuberculosis; assay: Up-regulation of […] gene EF-G in Mycobacterium tuberculosis H37Rv at 2 times MIC90 after 4 hrs by microarray analysis; type: functional
[19] = system: Mycobacterium tuberculosis; assay: Growth inhibition of Mycobacterium tuberculosis H37Rv exposed to plasma from BALB/c mouse treated with 300 mg/kg, po administered through microemulsion vehicle as single oral dose per gavage after 2 hrs by Resazurin microtiter assay; type: functional; conditions: read-out: GI
How it was run: (§3)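 The microemulsion was 10% cholesterol, 10% phosphatidylcholine/sodium oleate/polyoxyl 40 hydrogenated castor oil (3:6:8) and 80% phosphate buffer pH 7.4. Plasma taken at 0.3, 1, 2 or 4 h was tested by REMA for % Mtb growth inhibition, and plasma level was estimated against the in-vitro REMA MIC.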

[20] = system: Mycobacterium tuberculosis; assay: Antitubercular activity against replicating stage Mycobacterium tuberculosis H37Rv ATCC 27294 after 7 days by Resazurin microtiter assay; type: functional; conditions: H37Rv ATCC 27294, 168 h
[21] = system: Mycobacterium tuberculosis; assay: Up-regulation of ATP synthase sub-units genes in Mycobacterium tuberculosis H37Rv at 2 times MIC90 after 4 hrs by microarray analysis; type: functional
[22] = system: Mycobacterium tuberculosis; assay: Growth inhibition of Mycobacterium tuberculosis H37Rv exposed to plasma from BALB/c mouse treated with 300 mg/kg, po administered through microemulsion vehicle as single oral dose per gavage after 4 hrs by Resazurin microtiter assay; type: functional; conditions: read-out: GI; how it was run: as §3
[23] = Chemical stability in PBS at pH 5.5 assessed as drug degradation after 10 hrs by HPLC-UV analysis; type: physicochemical; conditions: read-out: Drug degradation
[24] = system: Mycobacterium tuberculosis; assay: Up-regulation of […] gene EF-Tu in Mycobacterium tuberculosis H37Rv at 2 times MIC90 after 4 hrs by microarray analysis; type: functional
[25] = system: Mycobacterium tuberculosis; assay: Antitubercular activity against Mycobacterium tuberculosis H37Rv ATCC 27294 under normal pH 6.8 condition; type: functional
Mus musculus [26] = assay: Hepatotoxicity in BALB/c mouse assessed as change in alanine aminotransferase level in plasma at 200 mg/kg, po qd administered via gavage after 10 days; type: toxicity, organism-based; conditions: in vivo, 240 h

For O=C(N/N=C/c1ccc2no[n+]([O-])c2c1)c1ccncc1, the Activity [1] was “Active”, the MIC90 [2] was 11.8 µM and the fraction unbound at 5 µM [3] was 0.465. For the same compound, the Papp [4] was 3.9 ×10⁻⁶ cm/s, the MIC90 [5] was 6.62 µM (≈ 1.88 µg/mL) and the Activity [6] was “inactive”. For the same compound, the Activity (Mus musculus [7]) was “Non-Toxic”, the Activity (Mus musculus [8]) was “Non-Toxic” and the Papp [9] was 5.67 ×10⁻⁶ cm/s. For the same compound, the Activity (Mus musculus [10]) was “Non-Toxic”, the Activity [11] was “Active” and the logP [12] was 1.5. The Activity (Mus musculus [13]) was “Non-Toxic”, the Activity (Candida albicans) was “inactive” and the Activity [14] was “inactive”. For the same compound, the Activity [15] was “inactive”, the Activity (Mus musculus [16]) was “Toxic” and the Activity (Mus musculus [17]) was “Non-Toxic”. The Activity [18] was “Active”, the inhibition in vivo at 300 mg/kg [19] was 76% and the MIC90 [20] was 1.1 to 5.84 µM (≈ 0.312 to 1.65 µg/mL). The Activity [21] was “Active”, the inhibition in vivo at 300 mg/kg [22] was 51.3% and the degraded at 10 h [23] was 20%. For the same compound, the Activity [24] was “Active”, the MIC90 [25] was 5.47 µM (≈ 1.55 µg/mL) and the Activity (Mus musculus [26]) was “Non-Toxic”.
